Results published in paper PMC3778256 (Epilepsy research, 2012).

What was measured:
[1] = system: P-glycoprotein (Pgp) at the blood-brain barrier; settings: naïve rats, 15 mg/kg; ref Kuntner et al. 2010; cited from earlier work
[2] = biological target: T1, human MDR1 (Pgp) (Homo sapiens, UniProt P08183); settings: tariquidar 0.5 μM; ref Luna-Tortós et al. 2008; cited from earlier work
[3] = system: P-glycoprotein (Pgp) at the blood-brain barrier; test: Paired small-animal PET scans in rats before and after tariquidar
[4] = system: P-glycoprotein (Pgp) at the blood-brain barrier
[5] = Plasma protein binding by ultrafiltration; assay type: in vitro ADME; settings: rat plasma, n = 3
[6] = biological target: multidrug resistance proteins (MRPs) at the murine BBB (Mus musculus, UniProt O35379); settings: single 60-min PET scans, n = 4 each
[7] = system: multidrug resistance proteins (MRPs) at the murine BBB; settings: wild-type mice, MK571 20 mg/kg iv 30 min before scan
[8] = Radio-HPLC analysis of radiolabelled metabolites in rat plasma and brain; settings: 40 min after injection
[9] = biological target: murine Mdr1a (Pgp) (Mus musculus, UniProt P21447); test: Concentration equilibrium transport assay in LLC-Mdr1a cells; assay type: cell-based; settings: 50 μM both chambers, 6 h, with/without tariquidar 0.5 μM
[10] = biological target: human MRP1 (Homo sapiens, UniProt P33527); test: Concentration equilibrium transport assay in LLC-MRP1 cells; assay type: cell-based; settings: 50 μM both chambers, 6 h, with/without MK571 50 μM
Method in brief: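 LLC-PK1 transfected with MRP1, ≤13 passages, seeded at 0.3 × 10^6 cells/cm2 on polyester filters; assayed 5–7 days post-confluence in Opti-MEM after 1 h pre-incubation ± MK571 50 µM. Test compound 50 µM in both chambers; both sampled at 60, 120, 240, 360 min; 37°C, 5% CO2, 50 rpm; triplicate. Integrity: TEER, [14C]mannitol; calcein-AM 1 µM positive control.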

[11] = biological target: T1, human MDR1 (Pgp); test: Concentration equilibrium transport assay in LLC-MDR1 cells; assay type: cell-based; settings: 50 μM both chambers, 6 h, with/without tariquidar 0.5 μM

T1 sequence (P08183 whole entry): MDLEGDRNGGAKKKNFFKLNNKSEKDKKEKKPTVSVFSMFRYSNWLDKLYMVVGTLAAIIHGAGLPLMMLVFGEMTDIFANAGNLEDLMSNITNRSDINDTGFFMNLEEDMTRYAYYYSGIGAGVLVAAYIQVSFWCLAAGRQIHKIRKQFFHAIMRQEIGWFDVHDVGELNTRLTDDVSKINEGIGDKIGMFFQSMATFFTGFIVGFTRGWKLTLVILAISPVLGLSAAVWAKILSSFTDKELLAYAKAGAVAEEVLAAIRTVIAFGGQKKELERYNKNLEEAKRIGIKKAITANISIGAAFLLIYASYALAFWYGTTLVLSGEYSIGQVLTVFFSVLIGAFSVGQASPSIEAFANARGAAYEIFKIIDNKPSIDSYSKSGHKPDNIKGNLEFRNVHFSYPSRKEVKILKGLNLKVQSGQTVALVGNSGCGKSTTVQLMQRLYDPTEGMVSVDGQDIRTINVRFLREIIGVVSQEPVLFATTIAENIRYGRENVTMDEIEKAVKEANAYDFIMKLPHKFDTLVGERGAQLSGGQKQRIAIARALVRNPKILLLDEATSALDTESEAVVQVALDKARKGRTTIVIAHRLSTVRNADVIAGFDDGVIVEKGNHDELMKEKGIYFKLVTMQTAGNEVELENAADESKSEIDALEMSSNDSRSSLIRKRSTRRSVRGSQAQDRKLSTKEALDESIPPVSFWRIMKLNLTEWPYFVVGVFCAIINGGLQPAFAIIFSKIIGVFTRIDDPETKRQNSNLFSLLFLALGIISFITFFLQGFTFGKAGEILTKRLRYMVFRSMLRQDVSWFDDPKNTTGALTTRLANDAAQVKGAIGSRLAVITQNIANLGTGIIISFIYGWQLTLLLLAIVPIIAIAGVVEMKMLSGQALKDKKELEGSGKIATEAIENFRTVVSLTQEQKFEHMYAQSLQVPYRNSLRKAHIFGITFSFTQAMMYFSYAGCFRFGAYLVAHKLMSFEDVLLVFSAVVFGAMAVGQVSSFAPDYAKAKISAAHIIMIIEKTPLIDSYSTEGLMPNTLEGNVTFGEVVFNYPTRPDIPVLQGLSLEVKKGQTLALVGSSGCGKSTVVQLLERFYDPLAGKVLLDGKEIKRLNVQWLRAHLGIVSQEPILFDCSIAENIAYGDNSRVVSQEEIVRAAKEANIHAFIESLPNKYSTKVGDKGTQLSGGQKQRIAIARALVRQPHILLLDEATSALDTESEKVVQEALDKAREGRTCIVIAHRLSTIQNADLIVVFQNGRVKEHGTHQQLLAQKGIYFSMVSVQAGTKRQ
multidrug resistance proteins (MRPs) at the murine BBB (Mus musculus, UniProt O35379), sequence (O35379 whole entry): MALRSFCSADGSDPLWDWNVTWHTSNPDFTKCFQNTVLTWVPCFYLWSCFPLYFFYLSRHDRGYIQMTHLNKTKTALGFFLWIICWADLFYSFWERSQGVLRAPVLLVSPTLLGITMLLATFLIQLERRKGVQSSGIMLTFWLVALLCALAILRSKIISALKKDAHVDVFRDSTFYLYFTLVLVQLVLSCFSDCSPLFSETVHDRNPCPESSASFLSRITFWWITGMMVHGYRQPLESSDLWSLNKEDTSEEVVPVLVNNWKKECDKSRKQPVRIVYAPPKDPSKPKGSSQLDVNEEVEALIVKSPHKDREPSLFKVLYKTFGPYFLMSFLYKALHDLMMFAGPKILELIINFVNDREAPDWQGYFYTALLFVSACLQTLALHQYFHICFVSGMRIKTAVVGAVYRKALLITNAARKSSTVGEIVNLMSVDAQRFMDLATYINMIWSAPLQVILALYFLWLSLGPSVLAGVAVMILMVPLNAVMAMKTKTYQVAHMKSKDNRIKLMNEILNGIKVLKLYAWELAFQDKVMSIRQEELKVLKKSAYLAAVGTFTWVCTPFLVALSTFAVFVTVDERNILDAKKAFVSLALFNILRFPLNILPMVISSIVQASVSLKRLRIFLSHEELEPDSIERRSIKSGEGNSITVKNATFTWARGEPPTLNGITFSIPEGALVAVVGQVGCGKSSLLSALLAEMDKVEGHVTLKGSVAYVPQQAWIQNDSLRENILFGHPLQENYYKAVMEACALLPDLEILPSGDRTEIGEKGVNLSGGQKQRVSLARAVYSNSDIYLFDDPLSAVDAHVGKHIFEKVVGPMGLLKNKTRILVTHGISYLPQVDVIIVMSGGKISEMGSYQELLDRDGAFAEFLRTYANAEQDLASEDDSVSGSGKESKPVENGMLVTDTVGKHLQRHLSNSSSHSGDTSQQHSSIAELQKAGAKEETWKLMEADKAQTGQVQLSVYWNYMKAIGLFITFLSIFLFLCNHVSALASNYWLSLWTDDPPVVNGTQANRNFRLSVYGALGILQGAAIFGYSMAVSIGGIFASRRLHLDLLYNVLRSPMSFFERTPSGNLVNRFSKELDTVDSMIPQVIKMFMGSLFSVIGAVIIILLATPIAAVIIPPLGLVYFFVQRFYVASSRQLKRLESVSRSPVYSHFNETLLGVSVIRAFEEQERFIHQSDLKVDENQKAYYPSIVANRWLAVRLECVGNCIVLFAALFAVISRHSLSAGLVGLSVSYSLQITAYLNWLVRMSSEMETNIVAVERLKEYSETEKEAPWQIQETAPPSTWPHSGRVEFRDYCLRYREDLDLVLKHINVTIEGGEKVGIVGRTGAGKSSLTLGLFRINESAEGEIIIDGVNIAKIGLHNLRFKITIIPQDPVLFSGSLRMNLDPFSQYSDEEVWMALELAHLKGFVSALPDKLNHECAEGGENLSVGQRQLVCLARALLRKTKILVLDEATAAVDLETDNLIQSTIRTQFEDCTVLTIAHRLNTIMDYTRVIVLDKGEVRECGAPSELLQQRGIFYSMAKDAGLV
human MRP1, sequence (P33527 whole entry): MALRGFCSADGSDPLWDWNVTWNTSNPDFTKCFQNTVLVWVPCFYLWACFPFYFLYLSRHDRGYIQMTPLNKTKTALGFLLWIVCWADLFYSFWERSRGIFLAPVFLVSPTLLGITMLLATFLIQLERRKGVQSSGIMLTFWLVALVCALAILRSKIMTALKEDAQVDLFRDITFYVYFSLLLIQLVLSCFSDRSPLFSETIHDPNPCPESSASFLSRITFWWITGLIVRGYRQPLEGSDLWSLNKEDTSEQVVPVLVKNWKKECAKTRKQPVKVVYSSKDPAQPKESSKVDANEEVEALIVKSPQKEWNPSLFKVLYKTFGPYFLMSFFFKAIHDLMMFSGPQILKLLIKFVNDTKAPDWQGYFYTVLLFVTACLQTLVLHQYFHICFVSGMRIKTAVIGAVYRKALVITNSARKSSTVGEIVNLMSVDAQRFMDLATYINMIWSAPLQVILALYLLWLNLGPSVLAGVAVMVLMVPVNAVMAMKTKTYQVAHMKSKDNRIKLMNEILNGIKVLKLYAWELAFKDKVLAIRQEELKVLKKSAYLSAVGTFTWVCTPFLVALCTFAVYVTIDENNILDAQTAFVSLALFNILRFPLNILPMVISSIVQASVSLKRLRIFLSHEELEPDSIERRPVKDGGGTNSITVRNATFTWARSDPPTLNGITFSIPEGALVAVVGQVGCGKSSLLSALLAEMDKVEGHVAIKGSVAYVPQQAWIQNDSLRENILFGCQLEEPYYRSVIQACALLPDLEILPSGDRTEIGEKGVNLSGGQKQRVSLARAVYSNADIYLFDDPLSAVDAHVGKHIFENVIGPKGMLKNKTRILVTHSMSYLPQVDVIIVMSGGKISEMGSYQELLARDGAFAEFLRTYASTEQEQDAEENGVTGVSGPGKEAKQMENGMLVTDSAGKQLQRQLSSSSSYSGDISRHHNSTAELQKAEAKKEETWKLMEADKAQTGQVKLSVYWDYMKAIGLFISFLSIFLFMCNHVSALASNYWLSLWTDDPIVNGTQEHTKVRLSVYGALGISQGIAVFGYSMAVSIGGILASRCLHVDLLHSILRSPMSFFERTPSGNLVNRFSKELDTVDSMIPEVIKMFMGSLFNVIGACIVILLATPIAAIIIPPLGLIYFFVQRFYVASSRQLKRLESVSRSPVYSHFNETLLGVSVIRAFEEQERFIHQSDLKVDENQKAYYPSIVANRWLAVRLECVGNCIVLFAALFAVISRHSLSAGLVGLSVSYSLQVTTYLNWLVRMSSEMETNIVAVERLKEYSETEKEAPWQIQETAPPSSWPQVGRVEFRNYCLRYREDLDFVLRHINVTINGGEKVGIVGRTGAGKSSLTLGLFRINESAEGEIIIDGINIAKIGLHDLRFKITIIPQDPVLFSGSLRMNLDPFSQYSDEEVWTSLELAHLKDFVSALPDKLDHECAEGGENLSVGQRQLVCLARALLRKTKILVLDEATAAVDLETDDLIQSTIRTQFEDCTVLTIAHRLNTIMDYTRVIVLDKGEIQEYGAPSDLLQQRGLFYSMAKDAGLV

For `COc1cc2c(cc1OC)CN(CCc1ccc(NC(=O)c3cc(OC)c(OC)cc3NC(=O)c3cnc4ccccc4c3)cc1)CC2` [tariquidar], the “inhibition of Pgp at the BBB” value [1] is given as “completely inhibit Pgp”.

For `CCC1(c2ccccc2)C(=O)NC(=O)NC1=O` [phenobarbital], the “inhibition of MDR1 transport by tariquidar” value [2] is given as 54%.

With `CCC1(c2ccccc2)C(=O)NC(=O)N([11CH3])C1=O` (centres unmarked) [[^11C]mephobarbital] the “Peak brain activity uptake (SUV)” value ([3]; scan 1 (before tariquidar), about 1 min after iv injection, n = 3) was 3.1±0.2 SUV, the “brain-to-blood AUC0-60 ratio” value ([3]; scan 1 (before tariquidar), n = 3) was 2.0±0.5 and the “brain-to-blood AUC0-60 ratio in scan 1 as compared to (R)-[11C]verapamil” value ([3]; scan 1, Supplementary Fig. S1) was “two times higher”. For the same molecule, the “brain-to-blood AUC0-60 ratio” value ([3]; scan 2 (after tariquidar 15 mg/kg iv), n = 3) was 2.4±0.3, the “Blood activity concentrations (SUV), comparison of groups and scans” value ([4]; 25 and 60 min, wild-type and Mdr1a/b(-/-) mice, scan 1 and 2, three comparisons excepted (p < 0.05)) was “similar” and the “Brain AUC0-60, wild-type versus Mdr1a/b(-/-) mice” value ([4]; scan 1 and scan 2, respectively, n = 3 each) was “not significantly different”. For the same molecule, the “Brain AUC0-60, scan 2 relative to scan 1” value ([4]; wild-type mice, tariquidar 15 mg/kg, p = 0.013) was “significantly decreased”, the “fraction unbound in plasma” value [5] was 0.21±0.05 and the “Brain uptake, wild-type versus Mrp1(-/-) mice” value [6] was “did neither differ”. The “Brain uptake, untreated versus MK571 pretreated mice” value [7] was “did neither differ”, the “total activity in brain in the form of unchanged parent” value ([8]; rat brain tissue extracts, n = 5) was 96±6% and the “total activity in plasma as unchanged parent” value ([8]; rat plasma) was greater than 85%.

In the case of `CCC1(c2ccccc2)C(=O)NC(=O)N(C)C1=O` (centres unmarked) [mephobarbital, methylphenobarbital], the “basolateral-to-apical transport by murine Mdr1a” value [9] is reported as “lack of active transport”, the “basolateral-to-apical transport by human MRP1” value [10] is reported as “lack of active transport” and the “basolateral-to-apical transport by human MDR1” value [11] is reported as “lack of active transport”.
